Experimental data published in ChEMBL document CHEMBL4680114, “Optimization of Potent and Selective Ataxia Telangiectasia-Mutated Inhibitors Suitable for a Proof-of-Concept Study in Huntington's Disease Models” (J Med Chem, 2019).
≈ marks a conversion by molar mass, not a printed value.

Assays:
[1] = Kinetic solubility in pH 7.4 PBS buffer by LC-UV assay; format: physicochemical; conditions: read-out: Kinetic_solubility
Procedure, shortened: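 Compound from a 10 mM DMSO stock diluted to a nominal 200 µM in 0.1 M potassium phosphate/0.8% NaCl pH 7.4 (2% DMSO final), n=2. Shaken 2 h at room temperature, then filtered. Filtrate quantified by LC-UV against 200 µM and 10 µM DMSO standards, with MS peak confirmation.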

[2] = AUC/dose in C57BL/6J mouse brain at 3 mg/kg, iv administered as single dose by LC-MS/MS analysis; format: ADME, organism-based; conditions: in vivo
Procedure, shortened: (§1)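 Male C57BL/6 mice, single intravenous dose as solution in 10:50:40 DMSO:PEG400:H2O (5 mL/kg). Plasma by cardiac puncture and brain collected at set times, n=3 per time point. LC-MS/MS quantitation with diclofenac IS. Composite non-compartmental parameters from mean concentrations; C0 back-extrapolated from first two points; kel from at least last three concentrations; AUC dose-normalized.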

[3] = Ratio of AUC/dose in brain to plasma of C57BL/6J mouse at 3 mg/kg, iv administered as single dose by LC-MS/MS analysis; format: ADME, organism-based; conditions: brain and plasma, read-out: BPR
Procedure, shortened: (§2)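 Male mice given a single iv dose of 3 mg/kg in 10:50:40 DMSO:PEG400:H2O (5 mL/kg). Plasma (cardiac puncture) and brain collected, n=3 per time point, and measured by LC-MS/MS. Non-compartmental parameters from mean concentrations, with C0 back-extrapolated; AUC by linear trapezoidal method, dose-normalised.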

[4] = Unbound brain-to-plasma concentration ratio in C57BL/6J mouse at 3 mg/kg, iv administered as single dose by LC-MS/MS analysis; format: ADME, organism-based; conditions: brain and plasma, read-out: K(p,uu,brain)
[5] = Volume of distribution at steady state in C57BL/6J mouse at 3 mg/kg, iv administered as single dose by LC-MS/MS analysis; format: ADME, organism-based; conditions: in vivo, read-out: Vdss; procedure, shortened: as §2
[6] = AUC/dose in C57BL/6J mouse plasma at 3 mg/kg, iv administered as single dose by LC-MS/MS analysis; format: ADME, organism-based; conditions: in vivo; procedure, shortened: as §1
[7] = Distribution coefficient, logD of compound at pH 7.4; format: physicochemical; conditions: octanol/water

solubility kinetic [1] [µg/mL] | Structure (SMILES) | also measured
14 (≈ 29.4 µM) | CC1(CNc2ccc3c(c2)Cc2cccc(-c4cc(=O)cc(N5CCOCC5)o4)c2S3)COC1 | 
7 (≈ 13.3 µM) | O=c1cc(-c2cccc3c2Sc2ccc(O[C@@H]4CCN(CC(F)F)C4)cc2C3)oc(N2CCOCC2)c1 | AUC/dose [2]: 380 nM·kg·h/mg; Kp [3]: 0.2; Kp uu [4]: 0.05; Vd [5]: 2.6 L/kg; AUC/dose [6]: 1600 nM·kg·h/mg
10 (≈ 20.9 µM) | O=c1cc(-c2cccc3c2Sc2ccc(OC4CCOCC4)cc2C3)oc(N2CCOCC2)c1 | 
13 (≈ 25 µM) | C[C@H](COc1ccc2c(c1)Cc1cccc(-c3cc(=O)cc(N4CCOCC4)o3)c1S2)N1CCOCC1 | 
77 (≈ 172 µM) | CC(=O)N(C)c1ccc2c(c1)Cc1cccc(-c3cc(=O)cc(N4CCOCC4)o3)c1S2 | 
67 (≈ 148 µM) | COC[C@H]1c2cc(OC)ccc2Sc2c(-c3cc(=O)cc(N4CCOCC4)o3)cccc21 | AUC/dose [2]: 430 nM·kg·h/mg; Kp [3]: 0.4; Kp uu [4]: 0.18; Vd [5]: 3 L/kg; AUC/dose [6]: 960 nM·kg·h/mg
46 (≈ 84 µM) | C[C@@H]1CN(CC(=O)Nc2ccc3c(c2)Cc2cccc(-c4cc(=O)cc(N5CCOCC5)o4)c2S3)C[C@H](C)O1 | logD [7]: 4.5
64 (≈ 142 µM) | COC[C@@H]1c2cc(OC)ccc2Sc2c(-c3cc(=O)cc(N4CCOCC4)o3)cccc21 | 
33 (≈ 69.1 µM) | COc1ccc2c(c1)C1(CCOCC1)c1cccc(-c3cc(=O)cc(N4CCOCC4)o3)c1S2 | AUC/dose [2]: 700 nM·kg·h/mg; Kp [3]: 0.5; Kp uu [4]: 0.12; Vd [5]: 3 L/kg; AUC/dose [6]: 1500 nM·kg·h/mg
49 (≈ 94.1 µM) | C[C@H](CN1CCOCC1)Oc1ccc2c(c1)Cc1cccc(-c3cc(=O)cc(N4CCOCC4)o3)c1S2 | 
26 (≈ 47.6 µM) | C[C@@H](CN1CCOC2(CC2)C1)Oc1ccc2c(c1)Cc1cccc(-c3cc(=O)cc(N4CCOCC4)o3)c1S2 | 
81 (≈ 161 µM) | O=C(CN1CCCC1)Nc1ccc2c(c1)Cc1cccc(-c3cc(=O)cc(N4CCOCC4)o3)c1S2 | 
34 (≈ 78.2 µM) | CC(=O)Nc1ccc2c(c1)Cc1cccc(-c3cc(=O)cc(N4CCOCC4)o3)c1S2 | 
24 (≈ 43.7 µM) | C[C@@H]1CN([C@H](C)COc2ccc3c(c2)Cc2cccc(-c4cc(=O)cc(N5CCOCC5)o4)c2S3)C[C@H](C)O1 | 
30 (≈ 54.7 µM) | C[C@H](CN1C[C@@H](C)O[C@@H](C)C1)Oc1ccc2c(c1)Cc1cccc(-c3cc(=O)cc(N4CCOCC4)o3)c1S2 | AUC/dose [2]: 110 nM·kg·h/mg; Kp [3]: 0.1; Kp uu [4]: 0.03; Vd [5]: 2.3 L/kg; AUC/dose [6]: 1100 nM·kg·h/mg
47 (≈ 86 µM) | O=c1cc(-c2cccc3c2Sc2ccc(OCCN4CCCC45CCOC5)cc2C3)oc(N2CCOCC2)c1 (stereo not given) | 
27 (≈ 49.2 µM) | C[C@@H]1CN(C[C@H](C)Oc2ccc3c(c2)Cc2cccc(-c4cc(=O)cc(N5CCOCC5)o4)c2S3)C[C@H](C)O1 | 
30 (≈ 66.4 µM) | C[C@H](O)COc1ccc2c(c1)Cc1cccc(-c3cc(=O)cc(N4CCOCC4)o3)c1S2 | 
12 (≈ 23.4 µM) | O=c1cc(-c2cccc3c2Sc2ccc(OC4CN(CC(F)F)C4)cc2C3)oc(N2CCOCC2)c1 | 
3 (≈ 5.7 µM) | O=c1cc(-c2cccc3c2Sc2ccc(OCCN4CCC(F)(F)C4)cc2C3)oc(N2CCOCC2)c1 | 

solubility kinetic [1] [µg/mL] | Structure (SMILES) | also measured
101 (≈ 179 µM) | CC(C)(O)C1CCN(CCOc2ccc3c(c2)Cc2cccc(-c4cc(=O)cc(N5CCOCC5)o4)c2S3)CC1 | AUC/dose [2]: 120 nM·kg·h/mg; Kp [3]: 0.1; Kp uu [4]: 0.05; Vd [5]: 4.2 L/kg; AUC/dose [6]: 950 nM·kg·h/mg
3 (≈ 5.55 µM) | O=c1cc(-c2cccc3c2Sc2ccc(OCCN4CCC(F)(F)CC4)cc2C3)oc(N2CCOCC2)c1 | 
42.5 (≈ 79.5 µM) | C[C@@H]1CN(CCOc2ccc3c(c2)Cc2cccc(-c4cc(=O)cc(N5CCOCC5)o4)c2S3)C[C@H](C)O1 | 
92 (≈ 177 µM) | CN1CCN(CCOc2ccc3c(c2)Cc2cccc(-c4cc(=O)cc(N5CCOCC5)o4)c2S3)CC1 | 
56 (≈ 108 µM) | C[C@@H](CN1CCOCC1)Oc1ccc2c(c1)Cc1cccc(-c3cc(=O)cc(N4CCOCC4)o3)c1S2 | 
46 (≈ 93 µM) | O=c1cc(-c2cccc3c2Sc2ccc(OCCN4CC(F)C4)cc2C3)oc(N2CCOCC2)c1 | 
14 (≈ 30.1 µM) | CO[C@@H](C)COc1ccc2c(c1)Cc1cccc(-c3cc(=O)cc(N4CCOCC4)o3)c1S2 | 
5 (≈ 10.9 µM) | O=C(Nc1ccc2c(c1)Cc1cccc(-c3cc(=O)cc(N4CCOCC4)o3)c1S2)C1CC1 | 
25 (≈ 55.6 µM) | O=c1cc(-c2cccc3c2Sc2ccc(OC4COC4)cc2C3)oc(N2CCOCC2)c1 | AUC/dose [2]: 450 nM·kg·h/mg; Kp [3]: 0.2; Kp uu [4]: 0.07; Vd [5]: 1.6 L/kg; AUC/dose [6]: 1900 nM·kg·h/mg
5 (≈ 11.5 µM) | COc1ccc2c(c1)C(C)(C)c1cccc(-c3cc(=O)cc(N4CCOCC4)o3)c1S2 | 
89 (≈ 187 µM) | CCN1CC(Oc2ccc3c(c2)Cc2cccc(-c4cc(=O)cc(N5CCOCC5)o4)c2S3)C1 | 
84 (≈ 176 µM) | CN1CC[C@@H](Oc2ccc3c(c2)Cc2cccc(-c4cc(=O)cc(N5CCOCC5)o4)c2S3)C1 | 
21 (≈ 38.4 µM) | C[C@@H](CN1CCCC12COC2)Oc1ccc2c(c1)Cc1cccc(-c3cc(=O)cc(N4CCOCC4)o3)c1S2 | 
9 (≈ 17.3 µM) | C[C@@H](COc1ccc2c(c1)Cc1cccc(-c3cc(=O)cc(N4CCOCC4)o3)c1S2)N1CCOCC1 | 
89 (≈ 167 µM) | C[C@@H](CN1C[C@H]2C[C@@H]1CO2)Oc1ccc2c(c1)Cc1cccc(-c3cc(=O)cc(N4CCOCC4)o3)c1S2 | 
29 (≈ 51.5 µM) | C[C@@H](CN1CCOCC12COC2)Oc1ccc2c(c1)Cc1cccc(-c3cc(=O)cc(N4CCOCC4)o3)c1S2 | 
82 (≈ 158 µM) | O=c1cc(-c2cccc3c2Sc2ccc(OCCN4C[C@H]5C[C@@H]4CO5)cc2C3)oc(N2CCOCC2)c1 (relative stereo) | 
< 2 | O=c1cc(-c2cccc3c2Sc2ccc(OCC4CCOCC4)cc2C3)oc(N2CCOCC2)c1 | 
22 (≈ 47.3 µM) | COC[C@@H](C)Oc1ccc2c(c1)Cc1cccc(-c3cc(=O)cc(N4CCOCC4)o3)c1S2 | AUC/dose [2]: 680 nM·kg·h/mg; Kp [3]: 0.4; Kp uu [4]: 0.14; Vd [5]: 1.9 L/kg; AUC/dose [6]: 1600 nM·kg·h/mg
